In ChEMBL document CHEMBL4251712, “Mbandakamine-Type Naphthylisoquinoline Dimers and Related Alkaloids from the Central African Liana Ancistrocladus ealaensis with Antiparasitic and Antileukemic Activities” (J Nat Prod, 2018):
Calls of active or inactive are those of the source. The rule behind the calls is not given here.

Experiments:
[1] = tested on: Plasmodium falciparum; assay: Antiplasmodial activity against chloroquine-sensitive Plasmodium falciparum NF54 assessed as reduction in [3H]-hypoxanthine incorporation pretreated for 48 hrs followed by [3H]-hypoxanthine addition measured after 24 hrs by liquid scintillation counting method; assay type: functional, organism-based
[2] = tested on: CCRF-CEM; assay: Antileukemic activity against human CCRF-CEM cells after 24 to 48 hrs by resazurin dye based fluorescence assay; assay type: functional, cell-based
Summary of the method: (§1)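 Leukemia cells treated with compounds across 0.001 to 100 μM, doxorubicin as reference drug; viability read by resazurin assay. Values are means with standard deviation of three independent experiments, each with six parallel measurements.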

[3] = tested on: ADR5000 cell line; assay: Antileukemic activity against human CEM/ADR5000 cells after 24 to 48 hrs by resazurin dye based fluorescence assay; assay type: functional, cell-based; summary of the method: as §1
[4] = Resistance index, ratio of IC50 for human CEM/ADR5000 cells to IC50 for human CCRF-CEM cells; assay type: functional
Summary of the method: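 Degree of resistance calculated as IC50 for CEM/ADR5000 divided by IC50 for CCRF-CEM; IC50s from resazurin viability assay after treatment at 0.001 to 100 μM, three independent experiments of six parallels each.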

[5] = tested on: Plasmodium falciparum; assay: Antiplasmodial activity against chloroquine and pyrimethamine-resistant Plasmodium falciparum K1 assessed as reduction in [3H]-hypoxanthine incorporation pretreated for 48 hrs followed by [3H]-hypoxanthine addition measured after 24 hrs by liquid scintillation counting method; assay type: functional, organism-based
Summary of the method: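 IC50 against the K1 strain taken as the mean of two independent assays, with individual values differing by a factor of less than 2.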

[6] = tested on: Trypanosoma cruzi; assay: […] activity against Trypanosoma cruzi Tulahuen C4 infected in rat L6 cells after 96 hrs by CPRG/Nonidet reagent based photometric analysis; assay type: functional, organism-based; conditions: for IC50: Tulahuen C4, L6, 96 h
Summary of the method: (§2)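 IC50 values are means of two independent assays, individual values differing by less than a factor of 2.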

[7] = tested on: Trypanosoma brucei rhodesiense; assay: […] activity against Trypanosoma brucei rhodesiense STIB 900 trypomastigote after 72 hrs by Alamar blue assay; assay type: functional, organism-based; conditions: for IC50: STIB 900, 72 h; summary of the method: as §2
[8] = tested on: Leishmania donovani; assay: […] activity against Leishmania donovani MHOM-ET-67/L82 axenic amastigotes after 72 hrs by Alamar blue assay; assay type: functional, organism-based; conditions: for IC50: MHOM-ET-67/L82, 72 h; summary of the method: as §2
[9] = tested on: L6; assay: Cytotoxicity against rat L6 cells after 72 hrs by Alamar blue assay; assay type: cell-based; conditions: L6, 72 h; summary of the method: as §2
[10] = Selectivity index, ratio of IC50 for rat L6 cells to IC50 for chloroquine-sensitive Plasmodium falciparum NF54; assay type: toxicity; conditions: read-out: Ratio IC50
Summary of the method: (§3)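 Selectivity index is the L6-cell IC50 divided by the P. falciparum IC50 for the matching strain (K1 or NF54). Each IC50 is the mean of two independent assays, with individual values differing by a factor of less than 2.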

[11] = Selectivity index, ratio of IC50 for rat L6 cells to IC50 for chloroquine and pyrimethamine-resistant Plasmodium falciparum K1; assay type: toxicity; conditions: read-out: Ratio IC50; summary of the method: as §3
[12] = tested on: Plasmodium falciparum; assay: Antiplasmodial activity against Plasmodium falciparum NF54; assay type: functional, organism-based; summary of the method: as §2
[13] = tested on: CCRF-CEM; assay: Antileukemic activity against human CCRF-CEM cells assessed as reduction in cell viability at 0.001 to 100 uM after 24 to 48 hrs by resazurin dye based fluorescence assay relative to control
[14] = tested on: ADR5000 cell line; assay: Antileukemic activity against human CEM/ADR5000 cells assessed as reduction in cell viability at 0.001 to 100 uM after 24 to 48 hrs by resazurin dye based fluorescence assay relative to control

Compound	IC50 [1] [µM]	IC50 [5] [µM]	IC50 [6] [µM]	IC50 [7] [µM]	IC50 [8] [µM]	IC50 [9] [µM]	selectivity ratio [10]	selectivity ratio [11]	Activity [1]	Activity [5]	Activity [6]	Activity [7]	Activity [8]	also measured
COc1cc(O)c(-c2cc(-c3c(C)cc(O)c4c(OC)ccc(-c5c(O)cc(OC)c6c5C[C@@H](C)N[C@@H]6C)c34)c(O)c3c(OC)cc(C)cc23)c2c1[C@@H](C)N[C@H](C)C2	0.13													IC50 [2]: 7.4 µM; IC50 [3]: 23.9 µM; Ratio IC50 [4]: 3.2
COc1cc(C)cc2c(-c3c(O)cc(O)c4c3C[C@@H](C)N[C@H]4C)ccc(O)c12	9.94	12.9	237	15.3	26.4	79.1	7.95	6.13						
O=C(Cn1ccnc1[N+](=O)[O-])NCc1ccccc1 [BENZNIDAZOLE]			3.56											
COc1cc([C@@H]2c3cc4c(cc3[C@H](O)[C@H]3COC(=O)[C@H]23)OCO4)cc(OC)c1OC [PODOFILOX]						0.041								
COc1cc(O)c2c(c1)C[C@H](C)N[C@@H]2C									inactive	inactive	inactive	inactive	inactive	
COc1cc(OC)c2c(c1-c1ccc(O)c3c(OC)cc(C)cc13)C[C@H](C)N[C@H]2C [ANCISTROEALAINE B]	1.74	0.76	32.5	3.85	37.9	77.8	44.7	102						
COc1cc(O)c2c(c1)C[C@H](C)N[C@H]2C									inactive	inactive	inactive	inactive	inactive	
COc1cc(O)c(-c2ccc(OC)c3c(O)cc(C)c(-c4cc(-c5c(O)cc(OC)c6c5C[C@@H](C)N[C@H]6C)c5cc(C)cc(OC)c5c4O)c23)c2c1C(C)=N[C@H](C)C2	0.337	0.126		4.1	> 100	8.87	26.3	70.4						IC50 [2]: 2.96 µM; IC50 [3]: 19 µM; Ratio IC50 [4]: 6.4
COc1cc(O)cc2c1C(C)=N[C@@H](C)C2									inactive	inactive	inactive	inactive	inactive	
COc1cc(O)c(-c2cc(-c3c(C)cc(O)c4c(OC)ccc(-c5c(O)cc(OC)c6c5C[C@@H](C)N[C@@H]6C)c34)c(O)c3c(OC)cc(C)cc23)c2c1[C@H](C)N[C@H](C)C2	0.047	0.064	41.8	1.8	> 100	15.9	339	249						IC50 [2]: 1.5 µM; IC50 [3]: 27.7 µM; Ratio IC50 [4]: 18.5
COc1cc(C)cc2c(-c3c(O)cc(O)c4c3C[C@@H](C)N[C@@H]4C)ccc(O)c12 [KORUPENSAMINE A]														IC50 [12]: 0.82 µM
COc1cc(OC)c(-c2ccc(O)c3c(OC)cc(C)cc23)c2c1C(C)=N[C@@H](C)C2	2.69	1.06	43.4	1.46	13.4	101	37.5	95.3						Activity [13]: <20%; Activity [14]: <20%
COc1cc(O)c2c(c1)C[C@H](C)N=C2C									inactive	inactive	inactive	inactive	inactive	
